This note sets out measurements from ChEMBL document CHEMBL1122137, “Antiinflammatory properties of 8-aryl-5-isopropyl-2H-1,3-dioxolo[4,5-g]quinazolin-6(5H)-ones and -thiones” (1982).

Molecules are shown by their SMILES.

Type in all cases: functional
For assay [1], the system named is Rattus norvegicus. Put plainly: Inhibition of carrageenan edema in rats was determined after peroral administration of 100 mg/kg. As to conditions: route oral. The procedure, abridged:
(§1)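 Male Wistar rats (150–175 g) dosed orally, in mg/kg, as a suspension in 0.5% carboxymethylcellulose (1 mL/kg), 1 h before subplantar injection of 0.1 mL of 1% Type 402 carrageenin. Paw edema measured by electronic plethysmography at 3 h. Swelling (3 h minus 0 h) per rat; treated-group mean expressed as percent of vehicle-control mean.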

Assay [2] concerns Rattus norvegicus. Kind of assay: Inhibition of carrageenan edema in adrenalectomized rats was determined after peroral administration. As to conditions: po. The procedure, abridged: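 Carrageenin paw edema run as in intact rats, but male Wistar rats were bilaterally adrenalectomized under ether and allowed 7 days to recover. They drank 1.0% NaCl plus 2.5% dextrose and ate standard chow. Oral dosing in 0.5% CMC 1 h before subplantar 1% carrageenin. Plethysmographic swelling at 3 h, as percent of vehicle-treated controls.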

Assay [3] deals with Rattus norvegicus. Kind of assay: Nonnarcotic analgesic effect was determined after peroral administration in rats. As to conditions: po, read-out: MED.
In assay [4] the test system is Rattus norvegicus. Put plainly: Inhibition of carrageenan edema in normal rats was determined after peroral administration. The settings on record: po. The procedure, abridged: as §1
In assay [5] the test system is Rattus norvegicus. Put plainly: Bronchoconstrictor effect of bradykinin was determined after intravenous administration in rats.
The species entered for assay [6] is Rattus norvegicus. Kind of assay: Inhibition of the development of adjuvant-induced polyarthritis in rats was determined.
For assay [7], the system named is Rattus norvegicus. Kind of assay: Nonnarcotic analgesic effect was determined after peroral administration in rats. As to conditions: po, read-out: MED.
Assay [8] has as its system Rattus norvegicus. Put plainly: Bronchoconstrictor effect of bradykinin was determined after intravenous administration in rats.

As for `CC(C)n1c(=S)nc(-c2cccc([N+](=O)[O-])c2)c2cc3c(cc21)OCO3`, the inhibition in vivo at 100 mg/kg with Rattus norvegicus [1] was determined as 0%.
For `CC(C)n1c(=O)nc(-c2cccc(F)c2)c2cc3c(cc21)OCO3`, the ED50 turned out to be 14 mg/kg with Rattus norvegicus [2]; 9 mg/kg in the assay on Rattus norvegicus [4]; 0.05 mg/kg in the assay on Rattus norvegicus [5]; 9 mg/kg in the assay listed under Rattus norvegicus [6]; 9 mg/kg with Rattus norvegicus [1]. Besides, in the assay with Rattus norvegicus [3], the minimal effective dose is 11 mg/kg.
With `CC(C)n1c(=O)nc(-c2ccc(OCc3ccccc3)cc2)c2cc3c(cc21)OCO3`, 100 mg/kg produced 17% inhibition in vivo in the assay on Rattus norvegicus [1].
Same read-out and setting: then `CC(C)n1c(=O)nc(-c2ccc(Cl)c(Cl)c2)c2cc3c(cc21)OCO3`, with 30%.
Compound `CC(C)n1c(=S)nc(-c2ccc(F)cc2)c2cc3c(cc21)OCO3` showed an inhibition in vivo at 100 mg/kg in the assay on Rattus norvegicus [1] of 49%.
For `Cc1ccc2c(-c3ccccc3)nc(=O)n(C(C)C)c2c1` [PROQUAZONE], the 50% effective dose (ED50) in the assay on Rattus norvegicus [2] stood at 6 mg/kg; with Rattus norvegicus [4], 5 mg/kg; in the assay filed under Rattus norvegicus [6], 1 mg/kg; with Rattus norvegicus [1] it was 5 mg/kg. Moreover, the minimal effective dose with Rattus norvegicus [7] is 1 mg/kg.
With `CC(C)n1c(=O)nc(-c2ccccc2)c2cc3c(cc21)OCO3`, the ED50 stood at 9 mg/kg in the assay on Rattus norvegicus [2]; 0.012 mg/kg in the assay on Rattus norvegicus [8]; 8 mg/kg in the assay with Rattus norvegicus [4]; 3 mg/kg in the assay listed under Rattus norvegicus [6]; 7 mg/kg in the assay on Rattus norvegicus [1]. Also, the minimal effective dose with Rattus norvegicus [3] amounted to 50 mg/kg.
In the assay on Rattus norvegicus [1], `Cc1ccc(-c2nc(=O)n(C(C)C)c3cc4c(cc23)OCO4)cc1` came in with an inhibition in vivo at 100 mg/kg of 22%.
On to `CC(C)n1c(=O)nc(-c2ccccc2[N+](=O)[O-])c2cc3c(cc21)OCO3`, for which the median effective dose (ED50) in the assay with Rattus norvegicus [1] worked out at 39 mg/kg.
As for `CC(C)n1c(=S)nc(-c2cccc(F)c2)c2cc3c(cc21)OCO3`, in the assay on Rattus norvegicus [1], 100 mg/kg produced 36% inhibition in vivo.
Regarding `CC(C)n1c(=S)nc(-c2ccccc2)c2cc3c(cc21)OCO3`, the median effective dose (ED50) came to 0.047 mg/kg with Rattus norvegicus [8], 7 mg/kg with Rattus norvegicus [4], 6 mg/kg in the assay listed under Rattus norvegicus [6] and 7 mg/kg with Rattus norvegicus [1].
As to `CC(C)n1c(=O)nc(-c2ccc(C(=O)O)cc2)c2cc3c(cc21)OCO3`, in the assay with Rattus norvegicus [1], the inhibition in vivo at 100 mg/kg came to 33%.
In the case of `COc1ccc2c(c1)c(CC(=O)O)c(C)n2C(=O)c1ccc(Cl)cc1` [INDOMETHACIN], the ED50 was determined as 6 mg/kg in the assay with Rattus norvegicus [2], 5 mg/kg with Rattus norvegicus [4], 0.1 mg/kg in the assay listed under Rattus norvegicus [6] and 5 mg/kg in the assay on Rattus norvegicus [1]. Also, the minimal effective dose in the assay with Rattus norvegicus [7] came out at 4 mg/kg.
As to `Cc1ccccc1-c1nc(=O)n(C(C)C)c2cc3c(cc12)OCO3`, the 50% effect level in the assay on Rattus norvegicus [1] (ED50) was put at a dose of 65 mg/kg.
Compound `CC(C)n1c(=O)nc(-c2cccc([N+](=O)[O-])c2)c2cc3c(cc21)OCO3` had an inhibition in vivo at 100 mg/kg in the assay with Rattus norvegicus [1] of 28%.
For `CCCCC1C(=O)N(c2ccccc2)N(c2ccccc2)C1=O` [PHENYLBUTAZONE], the ED50 with Rattus norvegicus [2] was determined as 30 mg/kg; with Rattus norvegicus [4], 25 mg/kg; in the assay filed under Rattus norvegicus [6], 5 mg/kg; in the assay on Rattus norvegicus [1], 25 mg/kg. For the same compound, the minimal effective dose in the assay on Rattus norvegicus [7] worked out at 9 mg/kg.
Consider `CC(C)n1c(=O)nc(-c2ccc(F)cc2)c2cc3c(cc21)OCO3`, for which the ED50 in the assay with Rattus norvegicus [2] is 20 mg/kg; with Rattus norvegicus [8], 0.17 mg/kg; in the assay on Rattus norvegicus [4] it was 8 mg/kg; in the assay listed under Rattus norvegicus [6] it was 6 mg/kg; in the assay on Rattus norvegicus [1], 8 mg/kg. Besides, in the assay on Rattus norvegicus [3], the minimal effective dose was determined as 4 mg/kg.
In the assay with Rattus norvegicus [1], `Cc1ccccc1C1NC(=O)N(C(C)C)c2cc3c(cc21)OCO3` (stereo unspecified) registered an ED50 of 50 mg/kg.
`CC(C)n1c(=O)nc(-c2ccc3c(c2)OCO3)c2cc3c(cc21)OCO3` came in with an inhibition in vivo at 100 mg/kg with Rattus norvegicus [1] of 21%.
On the same count and under the same terms, then `CC(C)c1ccc(-c2nc(=S)n(C(C)C)c3cc4c(cc23)OCO4)cc1`, with 10%; and `COc1cccc(-c2nc(=O)n(C(C)C)c3cc4c(cc23)OCO4)c1`, with 12%.
